According to ChEMBL document CHEMBL1938374, “Synthesis and biological characterization of 3-substituted-1H-indoles as ligands of GluN2B-containing N-methyl-D-aspartate receptors” (J Med Chem, 2011):
pIC50, pKi: −log10 of the molar value. Activity calls are given as the source filed them. No cut-off for these calls is given here.

Key:
[1] = molecular target: Glutamate receptor ionotropic, NMDA 2B (Rattus norvegicus) (UniProt Q00960); experiment: Displacement of [3H]ifenprodil from GluN2B/NMDA in Wistar rat cerebral cortex at 10 uM after 120 mins by scintillation counting; assay type: tissue-based
[2] = molecular target: Glutamate receptor ionotropic, NMDA 2B (Rattus norvegicus, UniProt Q00960); experiment: Displacement of [3H]ifenprodil from GluN2B/NMDA in Wistar rat cerebral cortex after 120 mins by scintillation counting; assay type: tissue-based
Mus musculus [3] = experiment: Anticonvulsant activity in DBA/2 mouse assessed as inhibition of audiogenic clonic seizures administered as ip, 30 mins prior to auditory stimulation measured for 60 secs; assay type: functional; settings: DBA/2, ip
Procedure, shortened: (§1)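 Seizure ED50 values, in μmol/kg, were computed by the Litchfield and Wilcoxon method. At least 32 animals went into each ED50, and 95% confidence limits are reported.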

Mus musculus [4] = experiment: Anticonvulsant activity in DBA/2 mouse assessed as inhibition of audiogenic tonic seizures administered as ip, 30 mins prior to auditory stimulation measured for 60 secs; assay type: functional; settings: DBA/2, ip; procedure, shortened: as §1
[5] = molecular target: Glutamate receptor ionotropic, NMDA 2B (Mus musculus) (UniProt Q01097); experiment: Antagonist activity at GluN2B/NMDA in FVB mouse CA1 pyramidal neurons assessed as reduction in NMDA-mediated inward current at 10 uM measured for 5 mins by whole-cell patch clamp assay in presence of glycine and tetrodotoxin; assay type: functional, cell-based; settings: Pyramidal neuron
[6] = molecular target: Sigma non-opioid intracellular receptor 1 (Cavia porcellus, UniProt Q60492); experiment: Displacement of [3H](+)pentazocine from sigma 1 receptor in guinea pig brain membrane after 150 mins by liquid scintillation counting; assay type: cell membranes
[7] = Displacement of [3H]DTG from sigma 2 receptor after 120 mins by liquid scintillation counting in presence of (+)-SKF10,047

Chain of Glutamate receptor ionotropic, NMDA 2B (Q00960 whole entry): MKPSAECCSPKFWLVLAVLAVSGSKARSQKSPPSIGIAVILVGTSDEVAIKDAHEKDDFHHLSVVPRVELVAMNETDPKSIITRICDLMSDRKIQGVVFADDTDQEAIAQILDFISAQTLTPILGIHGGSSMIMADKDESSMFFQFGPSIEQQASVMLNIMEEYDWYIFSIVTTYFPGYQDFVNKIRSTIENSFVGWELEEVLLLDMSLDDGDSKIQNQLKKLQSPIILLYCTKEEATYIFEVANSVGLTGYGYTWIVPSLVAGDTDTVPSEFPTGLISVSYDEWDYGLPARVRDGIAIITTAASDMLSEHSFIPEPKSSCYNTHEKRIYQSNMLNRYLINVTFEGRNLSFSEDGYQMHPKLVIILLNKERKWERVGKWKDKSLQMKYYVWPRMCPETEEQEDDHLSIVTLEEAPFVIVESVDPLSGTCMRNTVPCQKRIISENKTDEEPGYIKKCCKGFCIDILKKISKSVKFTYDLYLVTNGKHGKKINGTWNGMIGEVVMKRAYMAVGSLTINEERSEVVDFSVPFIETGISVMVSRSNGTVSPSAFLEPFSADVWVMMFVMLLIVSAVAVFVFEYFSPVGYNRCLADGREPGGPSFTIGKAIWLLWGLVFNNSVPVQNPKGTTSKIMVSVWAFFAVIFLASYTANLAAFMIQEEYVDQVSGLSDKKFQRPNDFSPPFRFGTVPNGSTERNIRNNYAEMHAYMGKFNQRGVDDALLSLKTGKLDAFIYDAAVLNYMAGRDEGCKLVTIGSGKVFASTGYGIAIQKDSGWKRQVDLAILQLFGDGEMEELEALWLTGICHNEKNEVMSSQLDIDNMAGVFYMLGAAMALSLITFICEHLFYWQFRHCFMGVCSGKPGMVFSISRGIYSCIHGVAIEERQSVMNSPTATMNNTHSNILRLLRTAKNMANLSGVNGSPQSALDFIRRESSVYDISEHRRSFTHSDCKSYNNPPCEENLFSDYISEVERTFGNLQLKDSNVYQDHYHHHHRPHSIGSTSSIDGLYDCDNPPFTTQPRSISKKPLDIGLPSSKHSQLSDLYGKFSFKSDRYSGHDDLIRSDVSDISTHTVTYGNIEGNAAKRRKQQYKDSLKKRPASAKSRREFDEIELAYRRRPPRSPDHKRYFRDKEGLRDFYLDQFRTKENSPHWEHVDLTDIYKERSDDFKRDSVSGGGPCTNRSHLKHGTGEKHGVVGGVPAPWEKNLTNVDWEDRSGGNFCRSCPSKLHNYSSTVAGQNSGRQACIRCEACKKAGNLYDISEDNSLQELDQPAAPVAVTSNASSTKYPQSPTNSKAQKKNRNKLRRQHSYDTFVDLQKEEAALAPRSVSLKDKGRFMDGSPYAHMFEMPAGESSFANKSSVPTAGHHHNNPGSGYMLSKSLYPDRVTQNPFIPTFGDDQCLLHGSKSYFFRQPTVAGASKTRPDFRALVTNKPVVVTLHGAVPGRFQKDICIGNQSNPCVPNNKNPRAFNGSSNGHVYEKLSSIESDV
Chain of Glutamate receptor ionotropic, NMDA 2B (Rattus norvegicus) (Q00960 27-1482 limits assumed): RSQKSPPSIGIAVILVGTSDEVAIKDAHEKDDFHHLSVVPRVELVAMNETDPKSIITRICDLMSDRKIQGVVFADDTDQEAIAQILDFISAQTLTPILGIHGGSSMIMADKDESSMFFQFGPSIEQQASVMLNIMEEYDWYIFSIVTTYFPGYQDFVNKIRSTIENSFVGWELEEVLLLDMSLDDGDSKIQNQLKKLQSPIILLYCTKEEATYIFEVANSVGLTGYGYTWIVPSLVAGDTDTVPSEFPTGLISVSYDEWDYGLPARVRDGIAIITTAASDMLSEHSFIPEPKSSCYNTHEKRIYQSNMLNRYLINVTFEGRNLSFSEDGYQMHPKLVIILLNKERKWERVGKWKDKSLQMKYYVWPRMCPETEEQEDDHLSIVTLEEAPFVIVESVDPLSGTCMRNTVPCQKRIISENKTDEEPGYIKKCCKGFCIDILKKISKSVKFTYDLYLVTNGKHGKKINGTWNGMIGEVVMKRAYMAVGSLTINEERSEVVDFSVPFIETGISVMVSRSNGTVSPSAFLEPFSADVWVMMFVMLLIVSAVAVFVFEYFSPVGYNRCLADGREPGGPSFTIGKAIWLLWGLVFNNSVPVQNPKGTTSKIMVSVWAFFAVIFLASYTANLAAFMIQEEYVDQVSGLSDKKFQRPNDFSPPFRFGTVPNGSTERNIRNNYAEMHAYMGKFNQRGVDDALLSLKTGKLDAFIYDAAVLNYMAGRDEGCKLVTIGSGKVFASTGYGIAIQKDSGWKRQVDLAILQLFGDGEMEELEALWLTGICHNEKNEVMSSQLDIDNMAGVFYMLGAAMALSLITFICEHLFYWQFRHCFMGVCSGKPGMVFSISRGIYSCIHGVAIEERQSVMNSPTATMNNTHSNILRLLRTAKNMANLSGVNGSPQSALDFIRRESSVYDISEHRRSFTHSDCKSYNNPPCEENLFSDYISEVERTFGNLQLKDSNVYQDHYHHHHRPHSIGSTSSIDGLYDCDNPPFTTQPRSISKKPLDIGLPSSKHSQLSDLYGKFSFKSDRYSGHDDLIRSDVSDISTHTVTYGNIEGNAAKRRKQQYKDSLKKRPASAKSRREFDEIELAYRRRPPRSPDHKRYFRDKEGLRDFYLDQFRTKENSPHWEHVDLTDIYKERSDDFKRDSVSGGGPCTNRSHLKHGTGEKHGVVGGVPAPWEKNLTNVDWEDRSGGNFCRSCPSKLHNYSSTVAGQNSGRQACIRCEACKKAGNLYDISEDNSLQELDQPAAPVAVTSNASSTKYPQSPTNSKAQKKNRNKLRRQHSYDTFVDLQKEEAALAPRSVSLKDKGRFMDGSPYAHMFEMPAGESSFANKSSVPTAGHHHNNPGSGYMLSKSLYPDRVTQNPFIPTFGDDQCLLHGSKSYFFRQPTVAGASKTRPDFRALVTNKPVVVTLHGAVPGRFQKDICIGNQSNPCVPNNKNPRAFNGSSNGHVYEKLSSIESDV
Chain of Sigma non-opioid intracellular receptor 1 (Q60492 whole entry): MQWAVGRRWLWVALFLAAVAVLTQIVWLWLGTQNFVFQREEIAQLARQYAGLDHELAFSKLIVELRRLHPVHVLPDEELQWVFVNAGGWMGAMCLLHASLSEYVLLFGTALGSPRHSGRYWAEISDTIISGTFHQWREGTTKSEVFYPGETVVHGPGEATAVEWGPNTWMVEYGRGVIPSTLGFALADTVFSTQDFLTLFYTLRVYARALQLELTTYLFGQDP
Chain of Glutamate receptor ionotropic, NMDA 2B (Mus musculus) (Q01097 whole entry): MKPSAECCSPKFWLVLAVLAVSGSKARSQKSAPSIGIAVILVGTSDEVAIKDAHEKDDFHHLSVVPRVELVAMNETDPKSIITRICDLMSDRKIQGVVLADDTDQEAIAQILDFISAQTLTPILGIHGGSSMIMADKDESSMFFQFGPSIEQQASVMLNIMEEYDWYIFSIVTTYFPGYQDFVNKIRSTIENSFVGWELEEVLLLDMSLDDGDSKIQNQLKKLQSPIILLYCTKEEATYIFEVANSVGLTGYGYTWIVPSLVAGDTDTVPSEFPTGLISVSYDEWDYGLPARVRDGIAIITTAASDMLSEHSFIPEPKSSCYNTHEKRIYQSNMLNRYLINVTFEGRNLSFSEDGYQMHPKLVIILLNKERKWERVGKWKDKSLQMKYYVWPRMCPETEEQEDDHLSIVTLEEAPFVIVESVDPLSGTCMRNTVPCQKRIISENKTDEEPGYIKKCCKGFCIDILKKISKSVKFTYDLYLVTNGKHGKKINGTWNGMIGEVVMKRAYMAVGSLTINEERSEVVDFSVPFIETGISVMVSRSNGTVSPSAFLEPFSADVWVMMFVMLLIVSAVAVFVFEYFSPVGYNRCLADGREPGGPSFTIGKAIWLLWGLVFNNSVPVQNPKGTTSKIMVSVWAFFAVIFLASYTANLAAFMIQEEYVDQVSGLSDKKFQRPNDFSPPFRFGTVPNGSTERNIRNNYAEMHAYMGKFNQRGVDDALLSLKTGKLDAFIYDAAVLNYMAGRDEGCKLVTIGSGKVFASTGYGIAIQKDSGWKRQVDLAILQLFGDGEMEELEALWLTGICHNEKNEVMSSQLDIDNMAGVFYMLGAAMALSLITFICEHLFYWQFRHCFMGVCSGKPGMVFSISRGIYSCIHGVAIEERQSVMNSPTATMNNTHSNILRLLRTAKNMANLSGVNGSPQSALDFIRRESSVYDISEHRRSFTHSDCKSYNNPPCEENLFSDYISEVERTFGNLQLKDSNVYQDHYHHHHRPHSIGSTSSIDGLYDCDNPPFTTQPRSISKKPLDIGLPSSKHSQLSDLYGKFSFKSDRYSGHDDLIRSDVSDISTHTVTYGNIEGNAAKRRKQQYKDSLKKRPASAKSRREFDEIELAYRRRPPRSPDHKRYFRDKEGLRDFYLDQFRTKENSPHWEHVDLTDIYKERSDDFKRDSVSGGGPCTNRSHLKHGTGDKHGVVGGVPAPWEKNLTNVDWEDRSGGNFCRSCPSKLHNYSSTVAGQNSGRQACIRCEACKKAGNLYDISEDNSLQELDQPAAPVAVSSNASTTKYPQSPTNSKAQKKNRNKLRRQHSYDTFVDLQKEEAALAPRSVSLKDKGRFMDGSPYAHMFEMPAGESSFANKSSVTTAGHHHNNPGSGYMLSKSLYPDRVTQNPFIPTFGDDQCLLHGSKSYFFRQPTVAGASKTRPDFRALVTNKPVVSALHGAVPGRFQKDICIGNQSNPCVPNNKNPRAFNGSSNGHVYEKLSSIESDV

Row | SMILES | Activity [1] [%] | pIC50 [2] | ED50 (Mus musculus [3]) [µmol/kg] | ED50 (Mus musculus [4]) [µmol/kg] | Activity [5] | pKi [6] | pKi [7]
1 | O=C(CN1CCC(Cc2ccccc2)CC1)c1c[nH]c2cccc(O)c12 | 77 | 5.18 | 68.1 | 13.7 |  |  | 
2 | O=C(CN1CCC(Cc2ccccc2)CC1)c1c[nH]c2ccc(O)cc12 |  |  |  |  | Active | < 6.00 | 7.12
3 | COc1cccc2c(C(=O)CN3CCC(Cc4ccccc4)CC3)c[nH]c12 | 62 | 5.54 | 80.3 | 35.8 |  |  | 
4 | O=C(C(=O)N1CCC(Cc2ccccc2)CC1)c1c[nH]c2ccc(O)cc12 |  |  |  |  |  | < 6.00 | 
5 | COc1cccc2c(C(=O)C(=O)N3CCC(Cc4ccccc4)CC3)c[nH]c12 | 33 |  | 51.4 | 27.4 |  |  | 
6 | COc1ccc2c(C(=O)CN3CCC(Cc4ccccc4)CC3)c[nH]c2c1 | 4 |  | 67.8 | 30.1 |  |  | 
7 | O=C(CN1CCN(Cc2ccccc2)CC1)c1c[nH]c2ccc(O)cc12 | 27 |  | > 100 | 44.9 |  | 6.36 | 6.25
8 | O=C(C(=O)N1CCC(Cc2ccccc2)CC1)c1c[nH]c2c(O)cccc12 | 79 | 5.70 | 80.5 | 36.2 |  |  | 
9 | O=C(CN1CCC(Cc2ccccc2)CC1)c1c[nH]c2cc(O)ccc12 | 92 | 7.77 | 95.4 | 53.7 | inactive | < 6.00 | 7.37
10 | O=C(C(=O)N1CCC(Cc2ccccc2)CC1)c1c[nH]c2cc(O)ccc12 | 92 | 7.66 | 84.4 | 38.9 |  | < 6.00 | 
11 | O=C(CN1CCC(Cc2ccccc2)CC1)c1c[nH]c2c(O)cccc12 | 72 | 5.15 | > 100 | 53.8 |  |  | 
12 | COc1ccc2[nH]cc(C(=O)CN3CCC(Cc4ccccc4)CC3)c2c1 | 86 |  |  |  |  |  | 
13 | COc1ccc2c(C(=O)C(=O)N3CCC(Cc4ccccc4)CC3)c[nH]c2c1 |  |  | 11.9 | 4.68 |  |  | 
14 | O=C(C(=O)N1CCC(Cc2ccccc2)CC1)c1c[nH]c2cccc(O)c12 | 24 |  | 52.1 | 28.9 |  |  | 
15 | COc1cccc2[nH]cc(C(=O)C(=O)N3CCC(Cc4ccccc4)CC3)c12 | 14 |  | > 100 | 76.7 |  |  | 
16 | O=C(CN1CCN(Cc2ccccc2)CC1)c1c[nH]c2ccccc12 | 14 |  |  |  |  |  | 
17 | COc1cccc2[nH]cc(C(=O)CN3CCC(Cc4ccccc4)CC3)c12 | 82 | 6.49 | 32.7 | 16.2 |  |  | 
18 | COc1ccc2[nH]cc(C(=O)C(=O)N3CCC(Cc4ccccc4)CC3)c2c1 | 9 |  |  |  |  |  | 
19 | COc1ccc2[nH]cc(C(=O)CN3CCN(Cc4ccccc4)CC3)c2c1 |  |  | 98.7 | 63.8 |  |  | 
